Results taken from PubChem BioAssay.
Activity calls are given as the source filed them.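 How the source made its calls, unless noted: active means GFP response above 150% of the DMSO level; inconclusive means fewer than 70 events counted for a yeast strain; inactive means the rest.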

How the values were obtained:
[1] = hit retest on RPL19A-GFP reporter strain – cell-based, S. cerevisiae, flow cytometry, cherry picks, mother/daughter gates, confirmation (AID 2270;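 active means GFP response below 50% of the DMSO control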); details: 3 h, at 10 µM, stronger effect = lower value, 100 = same GFP as DMSO wells
[2] = yeast TOR pathway reporter LAP4-GFP change – cell-based, cherry picks, flow cytometry, mother/daughter gates, confirmation (AID 2271;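 active means GFP response above 150% of the DMSO control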;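 further: ratio of sample to DMSO plate mean so 100% equals DMSO level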); details: S. cerevisiae LAP4-GFP strain, 3 h, at 10 µM, stronger effect = higher value, 100 means same as DMSO control
How it was run: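 Test system: GFP-fusion yeast strain. Medium: synthetic complete (SC) yeast growth medium. Timing: 3 h treatment at 30 °C with rotation. Measured by: GFP by flow cytometry. Control set: positive rapamycin (400 ng/mL), negative DMSO.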

[3] = TOR pathway reporter MEP2-GFP, retest of hits – S. cerevisiae, flow cytometry GFP, cherry picks, confirmation (AID 2272;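 active means GFP response above 150% of the DMSO control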;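 further: ratio of well signal to plate DMSO mean so 100% equals DMSO level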); details: S. cerevisiae MEP2-GFP strain, 3 h, at 10 µM, stronger effect = higher value
[4] = yeast AGP1-GFP fluorescence change, single-dose – cell-based, flow cytometry, S. cerevisiae, cherry picks, confirmation (AID 2273);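 further: median GFP channel fluorescence over the whole cell population gate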; details: S. cerevisiae AGP1-GFP strain, 3 h, at 10 µM
[5] = TOR pathway CIT2 reporter hit retest – S. cerevisiae, GFP fusion, cherry picks, mother/daughter gates, confirmation (AID 2274); details: S. cerevisiae CIT2-GFP strain, flow cytometry, 3 h, at 10 µM, stronger effect = higher value
[6] = measured here: daughter cell gate
[7] = measured here: mother cell gate
[8] = measured here: daughter cell gate response
[9] = measured here: mother cell gate response

| Compound | GFP response vs DMSO [1] | GFP response vs DMSO [1, 6] | GFP response vs DMSO [1, 7] | GFP response relative to DMSO [2] | GFP response relative to DMSO [2, 8] | GFP response relative to DMSO [2, 9] | GFP response vs DMSO [3] | GFP response, % of DMSO [4] | GFP response, % of DMSO [5] | GFP response, % of DMSO [5, 6] | GFP response, % of DMSO [5, 7] |
| --- | --- | --- | --- | --- | --- | --- | --- | --- | --- | --- | --- |
| Cc1[nH]n(-c2ccccc2)c(=O)c1/C=N/Nc1nncc(-c2ccccc2)n1 | 88.1% (inactive) | 85.8% | 88.9% | 149% (inactive) | 137% | 151% | 108% (inactive) | 110% (inactive) | 86% (inactive) | 84.1% | 83.8% |
| COc1ccc(N2CCN(c3nc4c(C)cccn4c(=O)c3/C=C(\C#N)C(N)=O)CC2)cc1 | 97.8% (inactive) | 97.3% | 97.5% | 101% (inactive) | 101% | 101% | 103% (inactive) | 106% (inactive) | 103% (inactive) | 105% | 102% |
| O=C(OC(c1ccc(NS(=O)(=O)c2ccccc2)cc1)(C(F)(F)F)C(F)(F)F)c1ccccc1 | 100% (inactive) | 101% | 100% | 94.9% (inactive) | 95.1% | 95.1% | 110% (inactive) | 104% (inactive) | 92.2% (inactive) | 95.2% | 91.8% |
| CCOC(=O)C1CCCN(c2nc3c(C)cccn3c(=O)c2/C=C(\C#N)C(=O)NCc2ccco2)C1 (centres undefined) | 102% (inactive) | 101% | 101% | 101% (inactive) | 102% | 99.5% | 114% (inactive) | 95.2% (inactive) | 104% (inactive) | 104% | 100% |
| Cc1nn(C(=O)c2ccco2)c(C)c1Sc1ccccc1 | 95.6% (inactive) | 97% | 94.4% | 97.7% (inactive) | 99% | 95.4% | 101% (inactive) | 97% (inactive) | 98.6% (inactive) | 99.3% | 98.2% |
| O=C(c1ccc2c(c1)OCO2)N1CCN(c2ccc(F)cc2)CC1 | 103% (inactive) | 101% | 102% | 90.2% (inactive) | 89.5% | 91.1% | 102% (inactive) | 98.5% (inactive) | 99.1% (inactive) | 96.5% | 99.8% |
| Cc1[nH]c2ccccc2c1C(c1ccccn1)N1CCC(C(N)=O)CC1 (centres undefined) | 97.4% (inactive) | 99.1% | 96.6% | 96.7% (inactive) | 99.2% | 97.2% | 98.3% (inactive) | 94.7% (inactive) | 101% (inactive) | 103% | 101% |
| Oc1c(CN2CCN(c3ccccc3)CC2)cc(Br)c2cccnc12 | 99.6% (inactive) | 101% | 95.9% | 220% (active) | 168% | 231% | 153% (inactive) | 81.5% (inactive) | 103% (inactive) | 99.1% | 93.8% |
| CCCN(c1ccccc1F)S(=O)(=O)c1cc(-c2cc(C)no2)ccc1OC | 95.6% (inactive) | 95.6% | 96.1% | 97.9% (inactive) | 96% | 98.3% | 102% (inactive) | 95.6% (inactive) | 95.5% (inactive) | 95.4% | 95% |
| Cc1ccc(/C(C#N)=C\c2ccc(N3CCOCC3)o2)cc1 | 97.8% (inactive) | 97.1% | 98% | 102% (inactive) | 104% | 103% | 109% (inactive) | 99.4% (inactive) | 98.8% (inactive) | 99.2% | 99.3% |
| Cc1ccc2[nH]c(C)c(/C=C/c3cc[n+](C)cc3)c2c1 | 118% (inactive) | 120% | 117% | 198% (active) | 210% | 190% | 268% (active) | 122% (inactive) | 223% (active) | 241% | 211% |
| CCOc1ccccc1N1C(=O)CC(Sc2ncccc2C(=O)O)C1=O (centres undefined) | 101% (inactive) | 99% | 102% | 106% (inactive) | 106% | 107% | 120% (inactive) | 98.5% (inactive) | 103% (inactive) | 105% | 102% |
| Cc1ccc(/C=C2/SC(=S)N(C3CCCCC3)C2=O)o1 | 100% (inactive) | 100% | 98.6% | 157% (active) | 145% | 161% | 126% (inactive) | 106% (inactive) | 98.8% (inactive) | 101% | 89.5% |
| Cc1nn2c(N3CCOCC3)c3c(nc2c1-c1ccccc1)CCCC3 | 103% (inactive) | 102% | 102% | 101% (inactive) | 96% | 102% | 103% (inactive) | 103% (inactive) | 103% (inactive) | 101% | 102% |
| COc1ccc(/C=C/C(=O)NC(=S)NNC(=O)c2cnccn2)cc1 | 105% (inactive) | 91.1% | 79.2% | 166% (active) | 120% | 162% | 140% (inactive) | 78.5% (inactive) | 115% (inactive) | 99.1% | 106% |
| O=C1c2ccsc2SCCN1Cc1cccc(F)c1 | 96% (inactive) | 95.7% | 96.8% | 103% (inactive) | 102% | 104% | 92.6% (inactive) | 89.9% (inactive) | 87.2% (inactive) | 90.2% | 84.6% |
| O=C(COC(=O)c1n[nH]c2ccccc12)c1ccc(F)c(F)c1 | 97.1% (inactive) | 98.7% | 96.3% | 104% (inactive) | 97.5% | 106% | 103% (inactive) | 97% (inactive) | 98.6% (inactive) | 101% | 98.2% |

| Compound | GFP response vs DMSO [1] | GFP response vs DMSO [1, 6] | GFP response vs DMSO [1, 7] | GFP response relative to DMSO [2] | GFP response relative to DMSO [2, 8] | GFP response relative to DMSO [2, 9] | GFP response vs DMSO [3] | GFP response, % of DMSO [4] | GFP response, % of DMSO [5] | GFP response, % of DMSO [5, 6] | GFP response, % of DMSO [5, 7] |
| --- | --- | --- | --- | --- | --- | --- | --- | --- | --- | --- | --- |
| CCCc1[nH]nc2c1C(c1cc(OC)cc(OC)c1)C(C#N)=C(N)O2 (centres undefined) | 101% (inactive) | 99.8% | 101% | 103% (inactive) | 100% | 106% | 102% (inactive) | 100% (inactive) | 95.2% (inactive) | 93.2% | 95.5% |
| CCOc1cc(N2CCOCC2)c(OCC)cc1NC(=O)C(NC(=O)c1ccco1)C(C)C (centres undefined) | 102% (inactive) | 101% | 102% | 91.4% (inactive) | 95.6% | 93.1% | 107% (inactive) | 99.6% (inactive) | 108% (inactive) | 108% | 108% |
| COC(=O)c1sc(-c2ccc(C(C)(C)C)cc2)cc1NC(=O)CCC(=O)O | 98.6% (inactive) | 97.3% | 98.9% | 98.7% (inactive) | 95.6% | 100% | 100% (inactive) | 95.4% (inactive) | 97.8% (inactive) | 96.5% | 98.7% |
| CCOC(=O)/C(=C\c1cn(C)c2ccccc12)[N+](=O)[O-] | 98.2% (inactive) | 93.4% | 93.6% | 204% (active) | 163% | 202% | 111% (inactive) | 84.2% (inactive) | 86.9% (inactive) | 88.1% | 76% |
| NS(=O)(=O)c1ccc(S(=O)(=O)c2ccccc2)nc1 | 98.2% (inactive) | 99.1% | 96.9% | 97.9% (inactive) | 97.6% | 97.2% | 102% (inactive) | 95.6% (inactive) | 103% (inactive) | 105% | 102% |
| CCS(=O)(=O)N1N=C(c2ccccc2)CC1c1ccc2nccnc2c1 (centres undefined) | 98.4% (inactive) | 98.9% | 99.3% | 105% (inactive) | 103% | 104% | 116% (inactive) | 104% (inactive) | 105% (inactive) | 105% | 107% |
| CN(C)S(=O)(=O)c1cc(NC(=O)CN2CCOCC2)ccc1Cl | 97.6% (inactive) | 97.3% | 97.7% | 95.3% (inactive) | 99% | 96.4% | 97.2% (inactive) | 97.3% (inactive) | 100% (inactive) | 99.3% | 102% |
| N/C(Cc1ccc(Cl)c(Cl)c1)=N\OC(=O)c1cccs1 | 94.9% (inactive) | 89.4% | 83% | 226% (active) | 160% | 206% | 122% (inactive) | 103% (inactive) | 176% (active) | 126% | 159% |
| COc1ccc(S(=O)(=O)N2Cc3ccccc3CC2C(=O)O)cc1OC (centres undefined) | 97% (inactive) | 97% | 97.1% | 98.8% (inactive) | 96.5% | 98.5% | 104% (inactive) | 102% (inactive) | 99.3% (inactive) | 100% | 99.1% |
| COc1ccc(N2C(=O)C(Cl)=C(Nc3ccccc3OC)C2=O)cc1 | 101% (inactive) | 98.4% | 102% | 98.2% (inactive) | 94.2% | 98.4% | 105% (inactive) | 98% (inactive) | 97.3% (inactive) | 97.4% | 98.1% |
| CCOc1cc(C)c(S(=O)(=O)N2CCCC2)cc1C | 90% (inactive) | 83.8% | 91.1% | 137% (inactive) | 128% | 145% | 92.6% (inactive) | 94.5% (inactive) | 78.5% (inactive) | 72.1% | 80.9% |
| Cc1c([N+](=O)[O-])cnc(Sc2ccccc2)c1[N+](=O)[O-] | 100% (inactive) | 96.9% | 98.9% | 124% (inactive) | 120% | 127% | 102% (inactive) | 97.6% (inactive) | 101% (inactive) | 101% | 99.7% |
| CCN1CCN(C(=O)C2CCN(c3nnc(C)c4c(C)n(-c5ccc(C)cc5)nc34)CC2)CC1 | 97.2% (inactive) | 96.5% | 97.8% | 102% (inactive) | 101% | 101% | 104% (inactive) | 106% (inactive) | 99.3% (inactive) | 102% | 98% |
| O=C(c1ccccc1F)N1CCN(c2cccc(C(F)(F)F)c2)CC1 | 98.2% (inactive) | 97.6% | 96.5% | 97.7% (inactive) | 101% | 96.4% | 108% (inactive) | 106% (inactive) | 95.8% (inactive) | 97.6% | 94.9% |
| Cc1ccc(NC(=O)COc2ccc(Br)cc2C)cc1 | 99.5% (inactive) | 97.3% | 100% | 107% (inactive) | 102% | 104% | 104% (inactive) | 96.7% (inactive) | 97.8% (inactive) | 98.3% | 95.6% |
| COc1ccc(CC(=O)NCc2ccccn2)cc1OC | 97.6% (inactive) | 97.8% | 98% | 93.8% (inactive) | 95.6% | 96.2% | 100% (inactive) | 100% (inactive) | 97.8% (inactive) | 96.5% | 95.5% |
| CC(=O)Oc1oc(-c2ccccc2)nc1C=Nc1ccccc1 | 102% (inactive) | 101% | 98.6% | 126% (inactive) | 119% | 130% | 97.2% (inactive) | 95.2% (inactive) | 90.3% (inactive) | 92.3% | 89.3% |
